Blank lines part the entries; values can stand above or below the compound they belong to. Activity calls are given as the source filed them. The rule behind the calls is not given here.
Experiments:
Rattus norvegicus [1] = assay: Antiinflammatory activity in Wistar rat assessed as inhibition of carrageenan-induced hind paw edema at 20 mg/kg, po administered 30 mins before carrageenan challenge measured after 5 hrs by plethysmometer; format: functional
Outline: (§1)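 Wistar rats of either sex, 150–175 g, fasted 16 h, n = 6 per group. Compound given orally at 20 mg/kg as a suspension in 1% CMC in water (10 mL/kg); controls got vehicle only. After 30 min, 0.1 mL of 1% carrageenan in saline was injected subplantar into the left hind paw. Paw volume was measured by plethysmometer at 0, 3 and 5 h. Inhibition = (1 − Vt/Vc) × 100, reported as mean ± SEM.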

[2] = molecular target: Prostaglandin G/H synthase 2 (Bos taurus) (UniProt O62698); assay: Inhibition of bovine COX2 assessed as PGE2 production preincubated for 10 mins by ELISA
Outline: (§2)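 In vitro inhibition of bovine COX-1 and COX-2 measured with a COX inhibitor screening kit, following the Gierse et al. method.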

[3] = molecular target: Prostaglandin G/H synthase 1 (Bos taurus) (UniProt O62664); assay: Inhibition of bovine COX1 assessed as PGE2 production preincubated for 10 mins by ELISA; outline: as §2
Rattus norvegicus [4] = assay: Toxicity in Wistar rat assessed as appearance of ulcerogenic lesions in stomach at 60 mg/kg, po; format: organism-based; parameters: dose 60 mg/kg, route oral; settings: in vivo
Outline: (§3)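 Wistar rats, 160–220 g, fasted 24 h, six per group. Compound given orally at 60 mg/kg as a suspension in 1% w/v CMC (10 mL/kg); controls got vehicle only. Animals were killed under ether anaesthesia 6 h after treatment, and stomachs were opened along the greater curvature and examined for lesions and bleeding.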

Rattus norvegicus [5] = assay: Antiinflammatory activity in Wistar rat assessed as inhibition of carrageenan-induced hind paw edema at 20 mg/kg, po administered 30 mins before carrageenan challenge measured after 3 hrs by plethysmometer; format: functional; outline: as §1
Rattus norvegicus [6] = assay: Toxicity in Wistar rat assessed as appearance of ulcerogenic bleeding in stomach at 60 mg/kg, po; format: organism-based; parameters: dose 60 mg/kg, route oral; settings: in vivo; outline: as §3
SK-MEL-28 = assay: Anticancer activity against human SK-MEL-28 cells assessed as cellular growth at 10 uM; format: functional
Outline: (§4)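 Primary single-dose screen at 10⁻⁵ M, run under the NCI Drug Evaluation Branch protocol against the full panel of about 60 human tumour lines. The lines come from leukaemia, melanoma, lung, colon, CNS, ovarian, renal, prostate and breast cancers. Read-out is cellular growth.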

MDA-MB-468 = assay: Anticancer activity against human MDA-MB-468 cells assessed as cellular growth at 10 uM; format: functional; outline: as §4
TK-10 = assay: Anticancer activity against human TK10 cells assessed as cellular growth at 10 uM; format: functional
Outline: (§5)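 NCI primary one-dose screen at 10⁻⁵ M against the ~60 human tumour cell line panel (leukemia, melanoma, lung, colon, CNS, ovarian, renal, prostate, breast). Read-out is cellular growth.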

A549 = assay: Anticancer activity against human A549 cells assessed as cellular growth at 10 uM; format: functional
Outline: (§6)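 Primary one-dose screen at 10⁻⁵ M, run per the NCI Drug Evaluation Branch protocol on the full panel of about 60 human tumor lines. The panel covers nine cancer types: leukemia, melanoma, lung, colon, CNS, ovarian, renal, prostate and breast.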

DU-145 = assay: Anticancer activity against human DU145 cells assessed as cellular growth at 10 uM; format: functional; outline: as §6
HCT-116 = assay: Anticancer activity against human HCT116 cells assessed as cellular growth at 10 uM; format: functional; outline: as §6
PC-3 = assay: Anticancer activity against human PC3 cells assessed as cellular growth at 10 uM; format: functional; outline: as §4
HOP-62 = assay: Anticancer activity against human HOP62 cells assessed as cellular growth at 10 uM; format: functional; outline: as §6
SW-620 = assay: Anticancer activity against human SW620 cells assessed as cellular growth at 10 uM; format: functional; outline: as §5
UACC-257 = assay: Anticancer activity against human UACC257 cells assessed as cellular growth at 10 uM; format: functional; outline: as §5
[7] = Anticancer activity against human Hs 578T cells assessed as cellular growth at 10 uM; format: functional; outline: as §6
SK-MEL-5 = assay: Anticancer activity against human SK-MEL-5 cells assessed as cellular growth at 10 uM; format: functional; outline: as §4
SN12C = assay: Anticancer activity against human SN12C cells assessed as cellular growth at 10 uM; format: functional; outline: as §4
786-0 = assay: Anticancer activity against human 786-0 cells assessed as cellular growth at 10 uM; format: functional; outline: as §6
OVCAR-3 = assay: Anticancer activity against human OVCAR3 cells assessed as cellular growth at 10 uM; format: functional; outline: as §4
ACHN = assay: Anticancer activity against human ACHN cells assessed as cellular growth at 10 uM; format: functional; outline: as §6
NCI/ADR-RES = assay: Anticancer activity against human NCI/ADR-RES cells assessed as cellular growth at 10 uM; format: functional; outline: as §4
UO-31 = assay: Anticancer activity against human UO31 cells assessed as cellular growth at 10 uM; format: functional; outline: as §5
MDA-MB-231 = assay: Anticancer activity against human MDA-MB-231 cells assessed as cellular growth at 10 uM; format: functional; outline: as §6
NCI-H322M = assay: Anticancer activity against human NCI-H322M cells assessed as cellular growth at 10 uM; format: functional; outline: as §4
NCI-H23 = assay: Anticancer activity against human NCI-H23 cells assessed as cellular growth at 10 uM; format: functional; outline: as §4
IGROV-1 = assay: Anticancer activity against human IGROV1 cells assessed as cellular growth at 10 uM; format: functional; outline: as §6
U-251 = assay: Anticancer activity against human U251 cells assessed as cellular growth at 10 uM; format: functional; outline: as §5
NCI-H226 = assay: Anticancer activity against human NCI-H226 cells assessed as cellular growth at 10 uM; format: functional; outline: as §4
RPMI-8226 = assay: Anticancer activity against human RPMI8226 cells assessed as cellular growth at 10 uM; format: functional; outline: as §4
MCF7 = assay: Anticancer activity against human MCF7 cells assessed as cellular growth at 10 uM; format: functional; outline: as §6
MDA-MB-435 = assay: Anticancer activity against human MDA-MB-435 cells assessed as cellular growth at 10 uM; format: functional; outline: as §6
EKVX = assay: Anticancer activity against human EKVX cells assessed as cellular growth at 10 uM; format: functional; outline: as §6
SNB-75 = assay: Anticancer activity against human SNB75 cells assessed as cellular growth at 10 uM; format: functional; outline: as §4
SF-295 = assay: Anticancer activity against human SF295 cells assessed as cellular growth at 10 uM; format: functional; outline: as §4
SF-268 = assay: Anticancer activity against human SF268 cells assessed as cellular growth at 10 uM; format: functional; outline: as §4
HT-29 = assay: Anticancer activity against human HT-29 cells assessed as cellular growth at 10 uM; format: functional; outline: as §6
LOX IMVI = assay: Anticancer activity against human LOXIMVI cells assessed as cellular growth at 10 uM; format: functional; outline: as §6
Malme-3M = assay: Anticancer activity against human MALME-3M cells assessed as cellular growth at 10 uM; format: functional; outline: as §6
OVCAR-4 = assay: Anticancer activity against human OVCAR4 cells assessed as cellular growth at 10 uM; format: functional; outline: as §4
OVCAR-8 = assay: Anticancer activity against human OVCAR8 cells assessed as cellular growth at 10 uM; format: functional; outline: as §4
HCC 2998 = assay: Anticancer activity against human HCC2998 cells assessed as cellular growth at 10 uM; format: functional; outline: as §6
KM12 = assay: Anticancer activity against human KM12 cells assessed as cellular growth at 10 uM; format: functional; outline: as §6
OVCAR-5 = assay: Anticancer activity against human OVCAR5 cells assessed as cellular growth at 10 uM; format: functional; outline: as §4
BT-549 = assay: Anticancer activity against human BT549 cells assessed as cellular growth at 10 uM; format: functional; outline: as §6
SNB-19 = assay: Anticancer activity against human SNB19 cells assessed as cellular growth at 10 uM; format: functional; outline: as §4
SF-539 = assay: Anticancer activity against human SF539 cells assessed as cellular growth at 10 uM; format: functional; outline: as §4
UACC-62 = assay: Anticancer activity against human UACC62 cells assessed as cellular growth at 10 uM; format: functional; outline: as §5
M14 = assay: Anticancer activity against human M14 cells assessed as cellular growth at 10 uM; format: functional; outline: as §6
HCT-15 = assay: Anticancer activity against human HCT15 cells assessed as cellular growth at 10 uM; format: functional; outline: as §6
SK-MEL-2 = assay: Anticancer activity against human SK-MEL-2 cells assessed as cellular growth at 10 uM; format: functional; outline: as §4
HOP-92 = assay: Anticancer activity against human HOP92 cells assessed as cellular growth at 10 uM; format: functional; outline: as §6
NCI-H522 = assay: Anticancer activity against human NCI-H522 cells assessed as cellular growth at 10 uM; format: functional; outline: as §4
RXF 393 = assay: Anticancer activity against human RXF393 cells assessed as cellular growth at 10 uM; format: functional; outline: as §4
T47D = assay: Anticancer activity against human T47D cells assessed as cellular growth at 10 uM; format: functional; outline: as §5
NCI-H460 = assay: Anticancer activity against human NCI-H460 cells assessed as cellular growth at 10 uM; format: functional; outline: as §4
SK-OV-3 = assay: Anticancer activity against human SKOV3 cells assessed as cellular growth at 10 uM; format: functional; outline: as §4
COLO 205 = assay: Anticancer activity against human COLO205 cells assessed as cellular growth at 10 uM; format: functional; outline: as §6
A498 = assay: Anticancer activity against human A498 cells assessed as cellular growth at 10 uM; format: functional; outline: as §6

Sequence of Prostaglandin G/H synthase 1 (Bos taurus) (O62664 whole entry): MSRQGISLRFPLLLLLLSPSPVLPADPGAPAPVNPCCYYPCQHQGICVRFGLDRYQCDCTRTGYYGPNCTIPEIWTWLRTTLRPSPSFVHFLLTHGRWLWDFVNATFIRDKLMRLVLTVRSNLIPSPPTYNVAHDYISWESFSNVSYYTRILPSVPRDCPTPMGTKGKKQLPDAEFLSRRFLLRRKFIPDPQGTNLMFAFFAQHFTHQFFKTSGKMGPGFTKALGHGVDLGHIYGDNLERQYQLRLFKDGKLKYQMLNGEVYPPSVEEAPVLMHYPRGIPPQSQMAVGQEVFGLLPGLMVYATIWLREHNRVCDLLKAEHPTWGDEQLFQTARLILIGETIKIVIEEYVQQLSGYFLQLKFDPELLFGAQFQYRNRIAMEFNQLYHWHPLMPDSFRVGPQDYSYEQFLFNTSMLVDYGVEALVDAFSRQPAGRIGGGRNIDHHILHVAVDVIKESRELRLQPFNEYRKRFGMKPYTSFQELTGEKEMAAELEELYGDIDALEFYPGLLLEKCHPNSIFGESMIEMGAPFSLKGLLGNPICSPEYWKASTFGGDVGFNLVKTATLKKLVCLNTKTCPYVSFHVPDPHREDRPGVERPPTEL
Sequence of Prostaglandin G/H synthase 2 (Bos taurus) (O62698 whole entry): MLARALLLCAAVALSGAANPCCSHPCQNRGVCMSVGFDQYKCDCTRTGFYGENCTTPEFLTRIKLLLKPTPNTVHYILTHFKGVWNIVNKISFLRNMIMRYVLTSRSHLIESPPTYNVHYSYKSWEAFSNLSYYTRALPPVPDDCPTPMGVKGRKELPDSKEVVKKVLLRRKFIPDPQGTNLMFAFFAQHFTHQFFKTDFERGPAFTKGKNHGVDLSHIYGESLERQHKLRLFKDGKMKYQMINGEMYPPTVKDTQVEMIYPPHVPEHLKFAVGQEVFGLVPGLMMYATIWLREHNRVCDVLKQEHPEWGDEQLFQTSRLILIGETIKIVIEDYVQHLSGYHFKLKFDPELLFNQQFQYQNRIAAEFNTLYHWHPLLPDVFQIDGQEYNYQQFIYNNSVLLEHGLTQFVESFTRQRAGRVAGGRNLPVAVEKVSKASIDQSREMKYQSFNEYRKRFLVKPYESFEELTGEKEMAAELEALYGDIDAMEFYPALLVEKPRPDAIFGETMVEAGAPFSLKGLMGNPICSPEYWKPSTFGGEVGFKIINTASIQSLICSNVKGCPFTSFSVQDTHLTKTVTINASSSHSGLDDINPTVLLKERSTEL

inhibition [2]: Active | inhibition [3]: inactive
Compound: COc1cc(C)c(Cl)cc1C1=NN(c2ccc(S(N)(=O)=O)cc2)C(c2ccc(N(C)C)cc2)C1 (centres undefined)
inhibition in vivo at 20 mg/kg (Rattus norvegicus [1]): 95.2% | Activity (Rattus norvegicus [4]): Non-toxic | inhibition in vivo at 20 mg/kg (Rattus norvegicus [5]): 78.9% | Activity (Rattus norvegicus [6]): Non-toxic

Compound: COc1ccc(C2CC(c3cc(Cl)c(C)cc3OC)=NN2c2ccc(S(N)(=O)=O)cc2)cc1OC (centres undefined)
Activity (SK-MEL-28): 108.41% | Activity (MDA-MB-468): 94.62% | Activity (TK-10): 112.95% | Activity (A549): 73.23% | Activity (DU-145): 105.76% | inhibition in vivo at 20 mg/kg (Rattus norvegicus [1]): 47.6% | Activity (HCT-116): 56.66% | Activity (PC-3): 52.25% | Activity (HOP-62): 87.79% | Activity (SW-620): 93.6% | Activity (UACC-257): 87.16% | Activity [7]: 100.69% | Activity (SK-MEL-5): 84.63% | Activity (SN12C): 87.41% | Activity (786-0): 92.29% | Activity (OVCAR-3): 103.3% | Activity (ACHN): 83.96% | Activity (NCI/ADR-RES): 77.18% | Activity (UO-31): 59.09% | Activity (MDA-MB-231): 84.64% | Activity (NCI-H322M): 103.5% | Activity (NCI-H23): 75.79% | Activity (IGROV-1): 79.08% | Activity (U-251): 78.37% | Activity (NCI-H226): 81.27% | Activity (RPMI-8226): 90.96% | Activity (MCF7): 80.37% | Activity (MDA-MB-435): 95.83% | Activity (EKVX): 80.65% | Activity (SNB-75): 83.56% | Activity (SF-295): 122.81% | Activity (SF-268): 90.07% | Activity (HT-29): 78.73% | Activity (LOX IMVI): 77.92% | Activity (Malme-3M): 101.32% | Activity (OVCAR-4): 87.79% | Activity (OVCAR-8): 73.83% | Activity (HCC 2998): 99.94% | Activity (KM12): 91.8% | Activity (OVCAR-5): 70.62% | Activity (BT-549): 83.23% | Activity (SNB-19): 100.7% | Activity (SF-539): 102.69% | inhibition in vivo at 20 mg/kg (Rattus norvegicus [5]): 31.6% | Activity (UACC-62): 65.06% | Activity (M14): 81.83% | Activity (HCT-15): 75.93% | Activity (SK-MEL-2): 95.75% | Activity (HOP-92): 101.2% | Activity (NCI-H522): 74.33% | Activity (RXF 393): 77.69% | Activity (T47D): 77.03% | Activity (NCI-H460): 89.78% | Activity (SK-OV-3): 116.37% | Activity (COLO 205): 101.3% | Activity (A498): 111.51%

Compound: COc1cc(C)c(Cl)cc1C1=NN(c2ccc(S(N)(=O)=O)cc2)C(/C=C/c2ccccc2)C1 (centres undefined)
inhibition in vivo at 20 mg/kg (Rattus norvegicus [1]): 52.4% | inhibition in vivo at 20 mg/kg (Rattus norvegicus [5]): 55.3%

Reference: ChEMBL document CHEMBL1914430, “Synthesis of some new 1,3,5-trisubstituted pyrazolines bearing benzene sulfonamide as anticancer and anti-inflammatory agents” (Bioorg Med Chem Lett, 2011)
